From ChEMBL document CHEMBL3244303, “Synthesis of spiro[isobenzofuran-1(3H),4'-piperidines] as potential central nervous system agents. 5. Conformationally mobile analogues derived by furan ring opening” (J Med Chem, 1979)

system: Mus musculus; experiment: Antidepressant activity in ip dosed CD1 mouse assessed as inhibition of tetrabenazine methanesulfonate-induced reserpine like behavior administered 30 mins before tetrabenazine methanesulfonate challenge measured after 30 mins; assay type: functional
Procedure, shortened: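 Male CD-1 mice, groups of five, given test compound ip; tetrabenazine methanesulfonate 40 mg/kg ip 30 min later; after a further 30 min mice placed in individual containers and ptosis scored on a three-point scale (eyes closed = 2).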

SMILES	ED50
COc1ccc(Cc2ccccc2C2(O)CCN(C)CC2)cc1	> 20 mg/kg
OC1(c2ccccc2Cc2ccccc2)CCN(CCc2ccccc2)CC1	> 20 mg/kg
Br.CN1CCC(c2ccccc2Cc2ccc(F)cc2)CC1	4.9 mg/kg
ON1CCC(c2ccccc2Cc2ccccc2)CC1	7.3 mg/kg
COc1ccc(Cc2ccccc2C2CCNCC2)cc1.Cl	7.1 mg/kg
Br.CN1CC=C(c2ccc(Cc3ccccc3)cc2)CC1	> 20 mg/kg
CN1CCC(OCc2ccccc2)(c2ccccc2)CC1.Cl	6.2 mg/kg
Cl.c1ccc(COC2(c3ccccc3)CCNCC2)cc1	10.1 mg/kg
O=C(Oc1ccccc1)N1CCC(c2ccccc2Cc2ccccc2)CC1	> 20 mg/kg
Oc1ccc(Cc2ccccc2C2CCNCC2)cc1	1.2 mg/kg
Br.COc1ccc(Cc2ccccc2C2=CCN(C)CC2)cc1	> 20 mg/kg
CNCCCN1c2ccccc2CCc2ccccc21 [DESIPRAMINE]	0.8 mg/kg
C1=C(c2ccccc2Cc2ccccc2)CCN(CCc2ccccc2)C1	> 20 mg/kg
Cl.OC1(c2ccccc2Cc2ccccc2)CCN(Cc2ccccc2)CC1	> 20 mg/kg
c1ccc(CCN2CCC(OCc3ccccc3)(c3ccccc3)CC2)cc1	> 20 mg/kg
Br.CN1CC=C(c2cccc(Cc3ccccc3)c2)CC1	> 20 mg/kg
CN1CCC(c2ccccc2Cc2ccc(O)cc2)CC1	> 20 mg/kg

SMILES	ED50
COC1(c2ccccc2Cc2ccccc2)CCN(C)CC1.Cl	> 20 mg/kg
CN1CCC(O)(c2cccc(Cc3ccccc3)c2)CC1	> 20 mg/kg
CC(=O)OC1(c2cccc(Cc3ccccc3)c2)CCN(C)CC1.Cl	> 20 mg/kg
CN1CCC(O)(c2ccc(Cc3ccccc3)cc2)CC1	> 20 mg/kg
Br.Fc1ccc(Cc2ccccc2C2CCNCC2)cc1	1.5 mg/kg
COC1(c2ccccc2Cc2ccccc2)CCNCC1	7.8 mg/kg
Br.COc1ccc(Cc2ccccc2C2CCN(C)CC2)cc1	> 20 mg/kg
CN1CCC(O)(c2ccccc2Cc2ccccc2)CC1	18 mg/kg
CC(=O)OC1(c2ccccc2Cc2ccccc2)CCN(Cc2ccccc2)CC1.Cl	> 20 mg/kg
CN(C)CCC=C1c2ccccc2CCc2ccccc21 [AMITRIPTYLINE]	1.9 mg/kg
C1=C(c2ccccc2Cc2ccccc2)CCN(Cc2ccccc2)C1.Cl	> 20 mg/kg
CN(C)CCCN1c2ccccc2CCc2ccccc21 [IMIPRAMINE]	1.3 mg/kg
Br.c1ccc(CCN2CCC(c3ccccc3Cc3ccccc3)CC2)cc1	10.8 mg/kg
Cl.c1ccc(COC2(c3ccccc3)CCN(CC3CC3)CC2)cc1	6.3 mg/kg
CCOC(=O)N1CCC(OCc2ccccc2)(c2ccccc2)CC1	> 20 mg/kg
CC(=O)OC1(c2ccccc2Cc2ccccc2)CCN(C)CC1.Cl	> 20 mg/kg

molecular target: Transporter (Rattus norvegicus, UniProt Q63380); experiment: Inhibition of NET-mediated norepinephrine uptake in rat brain synaptosomes; assay type: subcellular
Sequence (Q63380 whole entry): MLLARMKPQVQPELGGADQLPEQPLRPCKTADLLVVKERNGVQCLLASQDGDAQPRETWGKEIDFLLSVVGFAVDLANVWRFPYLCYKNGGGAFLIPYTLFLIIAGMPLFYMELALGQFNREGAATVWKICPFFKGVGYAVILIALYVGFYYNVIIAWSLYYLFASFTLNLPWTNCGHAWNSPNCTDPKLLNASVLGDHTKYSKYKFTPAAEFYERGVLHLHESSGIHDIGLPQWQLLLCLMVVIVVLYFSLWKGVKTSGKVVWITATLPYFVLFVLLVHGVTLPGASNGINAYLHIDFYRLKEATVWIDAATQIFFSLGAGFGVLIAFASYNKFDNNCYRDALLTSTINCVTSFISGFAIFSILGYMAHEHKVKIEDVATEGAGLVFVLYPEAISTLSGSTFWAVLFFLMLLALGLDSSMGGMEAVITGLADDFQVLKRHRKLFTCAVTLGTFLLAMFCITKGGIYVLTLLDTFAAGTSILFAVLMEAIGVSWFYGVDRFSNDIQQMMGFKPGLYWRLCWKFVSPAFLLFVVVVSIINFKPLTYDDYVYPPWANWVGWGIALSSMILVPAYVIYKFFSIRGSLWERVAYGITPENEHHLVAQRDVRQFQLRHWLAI

IC50	SMILES
10 nM	c1ccc(C2OC3(CCNCC3)c3ccccc32)cc1 (centres undefined)
